According to PubChem BioAssay AID493237 (Broad Institute, 2011):
“And” between values parts separate entries of the source, which are not always exact repeats. Equal values may be shown once. The source made the active and inactive calls.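 Rule for the calls: active = fitted curve reaching 40% activation at a concentration no higher than the top valid dose tested; inconclusive = flat curve between 30 and 70% activation, or poor fit; inactive = the rest, including opposite-direction effects.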

Tests used:
[1] = HRE reporter activators under added iron – cell-based, U2OS, luminescence, dry powder, set 2, mechanism study for HIF pathway activator project, dose response (AID 493237); conditions: U2OS HRE-luciferase reporter, iron condition, luminescence; at 38 µM (top of the series)
In short: (§1)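 System: Human U2OS osteosarcoma cells with stable 3×HRE-driven luciferase reporter | Quantity: 6,000 cells per well | Also added: Ferric nitrate at 50 µM final, added before compound | Dosing: 8-point series in threefold dilution steps | Timing: 24 h plating, then 24 h compound exposure at 37 °C | Measured by: Steady-Glo luminescence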

[2] = test system: U2OS HRE-luciferase reporter, iron condition, luminescence; test: as above
In short: as §1

SMILES | activation [1] | AC40 [2]
Cn1c(-c2ccccc2)cnc1Nc1nc(-c2ccccn2)nnc1-c1ccccc1 | 11.2% (inactive) | 
Cc1ccc(NC(=O)c2cc(-c3ccccc3)on2)cn1 | -0.441% (inactive) | 
c1ccc(-c2cccc(CNc3nc(-c4ccccn4)nnc3-c3ccccc3)c2)cc1 |  | 10.1 µM
CC(C)(C)c1ccc(CNc2nc(-c3ccccn3)nnc2-c2ccccc2)cc1 |  | 20.6 µM
COc1ccc(CNc2nc(-c3ccccn3)nnc2-c2ccccc2)cc1 |  | 9.43 µM
Cc1cccc(CNc2nc(-c3ccccn3)nnc2-c2ccccc2)c1 |  | 8.97 µM
Oc1ccc(CNC2CCc3ccccc32)c2cccnc12 (configuration not stated) | -45.6% (inactive) | 
CCCCNC(=O)c1cc(-c2ccccc2)on1 |  | 3.76 µM
O=C(NCCCN1CCOCC1)c1cc(-c2ccccc2)on1 |  | 10.3 µM
Cc1cccc(CNC(=O)c2cc(-c3ccccc3)on2)c1 | -17.5% (inactive) | 
c1ccc(-c2cnc(Nc3nc(-c4ccccn4)nnc3-c3ccccc3)s2)cc1 | 1.03% (inactive) | 
C=CCNc1nc(-c2ccccn2)nnc1-c1ccccc1 |  | 26.5 µM
c1ccc(-c2nnc(-c3ccccn3)nc2NCCN2CCOCC2)cc1 |  | 19.4 µM
N#CC1(c2ccccc2)CCN(Cc2ccc(O)c3ncccc23)CC1 | -19.9% (inactive) | 
Cc1cccc(Nc2nc(-c3ccccn3)nnc2-c2ccccc2)n1 |  | 27.2 µM
O=C(NCCCO)c1cc(-c2ccccc2)on1 |  | 5.66 µM
c1ccc(-c2ccc(CNc3nc(-c4ccccn4)nnc3-c3ccccc3)cc2)cc1 |  | 9.52 µM
COc1ccccc1N1CCN(Cc2ccc(O)c3ncccc23)CC1 | -35.6% (inactive) | 
O=C(NCCCn1ccnc1)c1cc(-c2ccccc2)on1 |  | 4.5 µM
Cc1cccc(NC(=O)c2cc(-c3ccccc3)on2)n1 |  | > 38 µM (inactive)
C[C@@H](Nc1nc(-c2ccccn2)nnc1-c1ccccc1)C1CCCCC1 |  | 7.81 µM
c1ccc(-c2nnc(-c3ccccn3)nc2NCCCN2CCOCC2)cc1 |  | 26.1 µM

SMILES | activation [1] | AC40 [2]
c1ccc(-c2nnc(-c3ccccn3)nc2N2CCC(c3ccccc3)C2)cc1 (configuration not stated) |  | 18.7 µM
O=C(NC1Cc2ccccc2C1)c1cc(-c2ccccc2)on1 |  | > 38 µM (inactive)
c1ccc(-c2nnc(-c3ccccn3)nc2NCC2CCCCC2)cc1 |  | 9.8 µM
Cc1ccc(CNc2nc(-c3ccccn3)nnc2-c2ccccc2)cc1C |  | 6.44 µM
c1ccc(-c2nnc(Nc3nc(-c4ccccn4)nnc3-c3ccccc3)s2)cc1 |  | > 38 µM (inactive)
Cn1c(-c2ccccc2)cnc1NC(=O)c1cc(-c2ccccc2)on1 | 6.19% (inactive) | 
CC(Nc1nc(-c2ccccn2)nnc1-c1ccccc1)c1ccccc1 (configuration not stated) |  | 10.3 µM
O=C(Nc1nc(-c2ccccc2)cs1)c1cc(-c2ccccc2)on1 | -4.82% (inactive) | 
CC(C)(C)CCNc1nc(-c2ccccn2)nnc1-c1ccccc1 |  | 10.2 µM and 8.22 µM
c1ccc(-c2nnc(-c3ccccn3)nc2NCCc2ccccn2)cc1 |  | 24.3 µM
O=C(Nc1cnc2ccccc2c1)c1cc(-c2ccccc2)on1 | 14% (inactive) | 
O=C(NCCN1CCOCC1)c1cc(-c2ccccc2)on1 |  | 9.15 µM
C[C@@H](Nc1nc(-c2ccccn2)nnc1-c1ccccc1)c1ccccc1 |  | 8.05 µM
O=C(NCCCCO)c1cc(-c2ccccc2)on1 |  | 1.29 µM
c1ccc(-c2nnc(-c3ccccn3)nc2NCC2CC2)cc1 |  | 24 µM
OCC1CCN(Cc2ccc(O)c3ncccc23)CC1 | -24% (inactive) | 
O=C(NCc1ccccc1)c1cc(-c2ccccc2)on1 |  | > 38 µM (inactive)
O=C(NCCN1CCCCC1)c1cc(-c2ccccc2)on1 | 15.3% (inactive) | 
CN1CCN(c2nc(-c3ccccn3)nnc2-c2ccccc2)CC1 |  | 25 µM
O=C(NC1CCc2ccccc2C1)c1cc(-c2ccccc2)on1 (configuration not stated) | -15.1% (inactive) | 
CN(C)c1nc(-c2ccccn2)nnc1-c1ccccc1 |  | 24.5 µM
O=C(Nc1cn2ccccc2n1)c1cc(-c2ccccc2)on1 | -9.98% (inactive) | 

SMILES | activation [1] | AC40 [2]
c1ccc(-c2nnc(-c3ccccn3)nc2NCC2CCOCC2)cc1 | 137% (inactive) | 
O=C(c1cc(-c2ccccc2)on1)N1CCc2cccnc21 | -8.92% (inactive) | 
OCC1CCN(c2nc(-c3ccccn3)nnc2-c2ccccc2)CC1 | 37.3% (inactive) | 
Cc1ccccc1CNC(=O)c1cc(-c2ccccc2)on1 | 15.4% (inactive) | 
Oc1ccc(CN2CCC(Cc3ccccc3)CC2)c2cccnc12 | -17.9% (inactive) | 
O=C(c1cc(-c2ccccc2)on1)N1CCC(N2CCCC2)CC1 | -1.29% (inactive) | 
Oc1ccc(CNC2Cc3ccccc3C2)c2cccnc12 | -38.8% (inactive) | 
O=C(Nc1ncc(-c2ccccc2)o1)c1cc(-c2ccccc2)on1 | -19.3% (inactive) | 
c1ccc(CNc2nc(-c3ccccn3)nnc2-c2ccccc2)cc1 |  | 9.31 µM
Cc1ccc(Nc2nc(-c3ccccn3)nnc2-c2ccccc2)cn1 |  | 24.3 µM
O=C(Nc1ncc2ccccc2n1)c1cc(-c2ccccc2)on1 |  | > 38 µM (inactive)
O=C(c1cc(-c2ccccc2)on1)N1CCC(N2CCOCC2)CC1 | -12.6% (inactive) | 
O=C(Nc1ccc2ccccc2n1)c1cc(-c2ccccc2)on1 | -19.3% (inactive) | 
Clc1cccc(CNc2nc(-c3ccccn3)nnc2-c2ccccc2)c1 |  | 11.6 µM
c1ccc(-c2nnc(-c3ccccn3)nc2NCc2ccccn2)cc1 |  | 15.9 µM
Cc1ccc(CNC(=O)c2cc(-c3ccccc3)on2)cc1 | -26.7% (inactive) | 
O=C(Nc1nnc(-c2ccccc2)s1)c1cc(-c2ccccc2)on1 | 2.91% (inactive) | 
Oc1ccc(CN2CCc3ccccc3C2)c2cccnc12 | -30.4% (inactive) | 
c1ccc(-c2nnc(-c3ccccn3)nc2NCc2cccnc2)cc1 |  | 25.9 µM
CC(C)(C)CCNC(=O)c1cc(-c2ccccc2)on1 |  | 8.89 µM
c1ccc(-c2nnc(-c3ccccn3)nc2N2CCC(C3CCCCC3)C2)cc1 (configuration not stated) | -30.3% (inactive) | 
COc1cccc(CNc2nc(-c3ccccn3)nnc2-c2ccccc2)c1 |  | 10.7 µM

SMILES | activation [1] | AC40 [2]
O=C(c1cc(-c2ccccc2)on1)N1CCC(CO)CC1 | -15.4% (inactive) | 
C[C@H](Nc1nc(-c2ccccn2)nnc1-c1ccccc1)C1CCCCC1 |  | 9.72 µM
OCCCNc1nc(-c2ccccn2)nnc1-c1ccccc1 |  | 23.9 µM
c1ccc(-c2nnc(-c3ccccn3)nc2Nc2cnc3ccccc3n2)cc1 |  | 24.8 µM
CC(C)(C)OC(=O)N1CCN(Cc2ccc(O)c3ncccc23)CC1 | -18.7% (inactive) | 
Cc1ccccc1CNc1nc(-c2ccccn2)nnc1-c1ccccc1 |  | 7.8 µM
Cn1c(NC(=O)c2cc(-c3ccccc3)on2)nc2ccccc21 | 7.37% (inactive) | 
Oc1ccc(CN2CCC3CCCCC3C2)c2cccnc12 (configuration not stated) | -51.1% (inactive) | 
CN1CCN(C(=O)c2cc(-c3ccccc3)on2)CC1 | -32.3% (inactive) | 
O=C(c1cc(-c2ccccc2)on1)N1CCN(c2ccncc2)CC1 | -11.7% (inactive) | 
c1ccc(-c2nnc(-c3ccccn3)nc2N2CCN(c3ccncc3)CC2)cc1 |  | 22.9 µM
Cc1ccc(CNc2nc(-c3ccccn3)nnc2-c2ccccc2)cc1 |  | 11.4 µM
c1ccc(-c2nnc(-c3ccccn3)nc2Nc2nc3ccccc3s2)cc1 | 21.8% (inactive) | 
c1ccc(CCNc2nc(-c3ccccn3)nnc2-c2ccccc2)cc1 |  | 10.6 µM
O=C(Nc1nc2ccccc2s1)c1cc(-c2ccccc2)on1 | 9.12% (inactive) | 
CC1CN(Cc2ccc(O)c3ncccc23)CC(C)O1 (configuration not stated) | -40% (inactive) | 
O=C(NCC1CCCCC1)c1cc(-c2ccccc2)on1 | 21.9% (inactive) | 
CN(C)CCNC(=O)c1cc(-c2ccccc2)on1 | 19.3% (inactive) | 
O=C(NCC1CC1)c1cc(-c2ccccc2)on1 |  | 3.19 µM
c1ccc(-c2csc(Nc3nc(-c4ccccn4)nnc3-c3ccccc3)n2)cc1 |  | > 38 µM (inactive)
c1ccc(-c2nnc(-c3ccccn3)nc2N2CCC(N3CCOCC3)CC2)cc1 |  | 21 µM
